Measurements of several laboratories.
Compare with care: the assays were run in different laboratories.
Target: Proto-oncogene tyrosine-protein kinase ROS (ROS1, Homo sapiens, UniProt P08922)

With CC/C(=N\NC(=O)NCc1cccc(O)c1)c1ccc(O)c(C)c1O the inhibition was 2.5% (enzyme activity, inhibitor; 0.1 µM).
With CCN(CC)CCNC(=O)c1c(C)[nH]c(/C=C2\C(=O)Nc3ccc(F)cc32)c1C the inhibition was 4% (enzyme activity, inhibitor; 0.3 µM).
O=C(Nc1cnn(-c2csc(C(=O)NC3COC3)c2)c1)Nc1c(F)cccc1Cl has a remaining activity of 85.5% (enzyme activity, inhibitor; 5 µM).
The remaining signal of Cc1ccc(NC(=O)c2ccc(C)c(C(F)(F)F)c2)cc1C#Cc1nn(C2CCC(O)CC2)c2ncnc(N)c12 (stereo not drawn) is reported as 82% (cell-free assay; 10 µM).
With COc1cc2c(N3CCN(C(=O)Nc4ccc(OC(C)C)cc4)CC3)ncnc2cc1OCCCN1CCCCC1 the remaining signal was 90.1% (cell-free assay; 0.5 µM).
The remaining activity of CC(C)(C)c1nc(-c2cccc(NS(=O)(=O)c3c(F)cccc3F)c2F)c(-c2ccnc(N)n2)s1 is reported as 96% (enzyme activity, inhibitor, radiometric; 1 µM).
The remaining binding of CC(=O)N1CCC(c2ccc(C(=O)NC3=NCCN3)cc2C(F)(F)F)CC1 is reported as 99% (cell-free assay, competition with immobilised ligand; 1 µM).
With CN1CC(Oc2cnc(C#N)cc2-c2ccn3nc(NC(=O)C4CC4)cc3c2)C1 the inhibition was 8% (enzyme activity, inhibitor; 1 µM).
Cc1ccc(C(=O)NCc2ccsc2)cc1C#Cc1cn(C(C)C)c2ncnc(N)c12 gave an activity vs control of 92% (enzyme activity, inhibitor; 1 µM).
COc1ccc(COc2ccc(Cc3cnc(N)nc3N)cc2OC)cc1 gave a remaining signal of 99.9% (cell-free assay; 0.5 µM).
For O=C1NC(c2ccccn2)Sc2ccccc21 (stereo not drawn), the remaining binding was 95% (cell-free assay, competition with immobilised ligand; 1 µM).
CCOc1cc(-c2nncn2C)ccc1Nc1ncc2cc(C)nc(NCC(C)(C)C)c2n1 has an inhibition of 31% (enzyme activity, inhibitor, FRET; 1 µM).
For CO[C@@H](C)c1c(Nc2ccc([C@@H](N(C)C(=O)C3CCS(=O)(=O)CC3)C(F)(F)F)cc2)cnc2cc(Cl)nn12, the remaining binding was 82% (cell-free assay, competition with immobilised ligand; 1 µM).
For CC(C)(O)[C@H]1CC[C@H](Nc2ccc3ncc(-c4cccc(C(F)(F)F)c4)n3n2)CC1, the remaining activity was 25.1% (enzyme activity, inhibitor; 1 µM).
With Cc1ccc(C(=O)Nc2ccc(CN3CCN(C)CC3)c(C(F)(F)F)c2)cc1C#Cc1cnc2cccnn12 the remaining activity was 78% (enzyme activity; 23.5 nM).
With CCC(=O)N[C@@H]1CC[C@H](C(=O)N(C)c2ccc(-c3nc4ccccc4o3)cc2)C1 the remaining binding was 100% (cell-free assay, competition with immobilised ligand; 1 µM).
The inhibition of CNCc1ccc(-c2cc(-c3nc(-c4ccc(S(=O)(=O)C(C)C)cc4)cnc3N)on2)cc1 is reported as 0% (enzyme activity, inhibitor; 0.4 µM).
Cc1cnc(NC2CCOCC2)nc1-n1cnc(C(=O)NC(CN)c2cc(F)cc(Cl)c2)c1 (stereo not drawn) has a remaining activity of 103% (enzyme activity, inhibitor, radiometric; 1 µM).
COc1cc2ncnc(Nc3ccc(Oc4ccccc4)cc3C)c2cc1OC gave an inhibition of 4% (enzyme activity, inhibitor; 1 µM).
CNC(=O)Nc1ccc2c(c1)[C@@]1(CC2)OC(=O)N(CC(=O)N(Cc2ccc(F)cc2)[C@@H](C)C(F)(F)F)C1=O has a remaining binding of 87% (cell-free assay, competition with immobilised ligand; 1 µM).
For O=C1NC(=O)c2cc(Nc3ccc(F)cc3)c(Nc3ccc(F)cc3)cc21, the remaining signal was 92% (cell-free assay; 0.5 µM).
The remaining binding of O=C(N[C@H]1CCCCC/C=C\C2C[C@@]2(C(=O)O)NC(=O)[C@@H]2C[C@@H](Oc3ccncc3)CN2C1=O)OC1CCCC1 (stereo partly drawn) is reported as 92% (cell-free assay, competition with immobilised ligand; 1 µM).
The inhibition of C=CC(=O)Nc1cc(Nc2nccc(Nc3cc(Cl)c(F)cc3C(C)(C)O)n2)c(OC)cc1N1CC[C@@H](N(C)C)C1 is reported as 51% (enzyme activity, inhibitor; 1 µM).
N#Cc1ccc(Nc2ccc3[nH]c(=O)[nH]c3c2)c(Cl)c1 gave a remaining binding of 100% (cell-free assay, competition with immobilised ligand; 1 µM).
O=C1Nc2ccc(Cl)cc2C1=Cc1cc(Cl)c(O)c(Cl)c1 has a remaining signal of 89.7% (cell-free assay; 0.5 µM).
With Cc1c[nH]c2nccc(Oc3c(F)cc(Nc4cc(Cl)nc(N)n4)cc3F)c12 the remaining binding was 96% (cell-free assay, competition with immobilised ligand; 0.1 µM).
For Cc1ccc(Nc2nccc(N(C)c3ccc4c(C)n(C)nc4c3)n2)cc1S(N)(=O)=O, the inhibition was 3% (enzyme activity, inhibitor; 0.3 µM).
